In ChEMBL document CHEMBL3407337, “Molecular design, synthesis and biological research of novel pyridyl acridones as potent DNA-binding and apoptosis-inducing agents” (Eur J Med Chem, 2015) one finds inhibition and IC50 data, which are given here for 26 compounds.

Test [1] has as its target T1, DNA topoisomerase 1 (Homo sapiens) (UniProt P11387).
T1 sequence (whole entry): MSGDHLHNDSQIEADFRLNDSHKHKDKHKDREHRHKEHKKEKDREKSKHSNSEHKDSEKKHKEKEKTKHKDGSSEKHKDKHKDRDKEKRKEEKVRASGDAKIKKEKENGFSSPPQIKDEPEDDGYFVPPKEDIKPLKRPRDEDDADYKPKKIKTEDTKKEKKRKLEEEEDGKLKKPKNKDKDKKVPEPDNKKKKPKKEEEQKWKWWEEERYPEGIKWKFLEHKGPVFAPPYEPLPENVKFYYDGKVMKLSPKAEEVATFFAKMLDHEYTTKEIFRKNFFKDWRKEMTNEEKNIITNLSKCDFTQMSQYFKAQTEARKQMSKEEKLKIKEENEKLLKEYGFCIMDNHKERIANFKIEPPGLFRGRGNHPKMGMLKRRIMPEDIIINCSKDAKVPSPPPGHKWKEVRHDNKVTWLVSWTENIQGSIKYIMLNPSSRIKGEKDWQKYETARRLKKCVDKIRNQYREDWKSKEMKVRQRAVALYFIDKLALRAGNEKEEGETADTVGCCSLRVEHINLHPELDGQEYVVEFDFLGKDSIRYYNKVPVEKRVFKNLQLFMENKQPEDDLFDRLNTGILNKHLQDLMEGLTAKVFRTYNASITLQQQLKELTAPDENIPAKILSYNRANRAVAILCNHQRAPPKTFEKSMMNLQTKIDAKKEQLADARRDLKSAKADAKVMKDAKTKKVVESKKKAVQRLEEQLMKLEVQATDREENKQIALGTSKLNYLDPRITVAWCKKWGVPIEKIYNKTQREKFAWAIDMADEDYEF
As to the kind of experiment: Inhibition of recombinant human Topo1-mediated relation of supercoiled pBR322 DNA at 50 uM after 30 mins by agarose gel electrophoresis. A digest of the protocol: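 pBR322 at 100 ng with 1.0 unit recombinant human topo I. Incubated 30 min at 37 °C in 35 mM Tris-HCl pH 8.0, 5 mM MgCl2, 72 mM KCl, 0.01% BSA, 2 mM spermidine and 5 mM DTT. Run on 1% agarose in TAE at 100 V for 25 min. EB-stained gel viewed under UV.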

Test [2] relates to K562. The test is described as follows: Antiproliferative activity against human K562 cells after 48 hrs by MTT assay. The format is functional, cell-based. The conditions noted are these: K562, 48 h. In outline:
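K562 suspension cells in RPMI-1640 with 10% FBS, 37 °C, 5% CO2. Seeded at 1.5×10^4 cells/well, exposed 48 h to final 50, 25, 10, 1 and 0.1 μM. MTT (5 mg/mL) added for 4 h at 37 °C. IC50 from the dose series.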

Structures are written as SMILES. The source made the active and inactive calls. The rule behind the calls is not given here.

A word on the IC50: it is the midpoint of a concentration-inhibition curve. High values mean lower potency, low ones higher potency.

`COc1cccc2c(=O)c3c(N(Cc4ccccn4)Cc4ccccn4)ccc(C(=O)NCCCN(C)C)c3[nH]c12`: in test [1], the inhibition result is “inactive”. Besides, it took 13.5 µM to reach half-maximal inhibition in test [2] (IC50). For `Cc1cccc2c(=O)c3c(NCc4cccnc4)ccc(C(=O)NCCCN(C)C)c3[nH]c12` the same measures were “Active” and 11.8 µM. On to `COCCNC(=O)c1ccc(NCc2cccnc2)c2c(=O)c3cccc(C)c3[nH]c12`, for which, in test [1], the inhibition result was “inactive”. The IC50 in test [2] was over 50 µM. Turning to `CN(C)CCNC(=O)c1ccc(NCc2ccncc2)c2c(=O)c3cccc(C(F)(F)F)c3[nH]c12`, the inhibition result in test [1] was “Active”. The IC50 in test [2] was determined as 0.89 µM. For `COc1cccc2c(=O)c3c(NCc4cccnc4)ccc(C(=O)NCCCN(C)C)c3[nH]c12` the same measures were “Active” and 11.3 µM. For `COc1cccc2c(=O)c3c(NCCc4ccncc4)ccc(C(=O)NCCN(C)C)c3[nH]c12` the same measures were “Active” and 3.08 µM. As to `CN(C)CCNC(=O)c1ccc(NCc2ccncc2)c2c(=O)c3cc(Cl)cc(Cl)c3[nH]c12`, in test [1], the inhibition entry was “Active”. Moreover, in test [2], 0.97 µM corresponded to half-maximal inhibition (IC50).

For the compound `COCCNC(=O)c1ccc(N(Cc2ccccn2)Cc2ccccn2)c2c(=O)c3cccc(C)c3[nH]c12`, in test [1], the inhibition entry is “inactive”. Also, in test [2], half-maximal inhibition (IC50) was put at 11.2 µM.

Take `COc1cccc2c(=O)c3c(NCc4ccncc4)ccc(C(=O)NCCN(C)C)c3[nH]c12`: the inhibition entry in test [1] is “Active”. The compound also yielded an IC50 in test [2] of 1.36 µM. In the same order, the values of `Cc1cccc2c(=O)c3c(NCc4ccncc4)ccc(C(=O)NCCCN(C)C)c3[nH]c12` are “Active” and 8.25 µM. `COc1cccc2c(=O)c3c(NCc4cccnc4)ccc(C(=O)NCCN(C)C)c3[nH]c12`: the inhibition entry in test [1] is “Active”. In test [2], this compound yielded an IC50 of 0.93 µM.

Take `Cc1cccc2c(=O)c3c(NCc4ccccn4)ccc(C(=O)NCCN(C)C)c3[nH]c12`: the inhibition result in test [1] is “Active”. This compound had an IC50 in test [2] of 1.71 µM. In the same order, the values of `COc1cccc2c(=O)c3c(N(Cc4ccccn4)Cc4ccccn4)ccc(C(=O)NCCN(C)C)c3[nH]c12` are “inactive” and 13.9 µM. For `COCCNC(=O)c1ccc(NCc2ccncc2)c2c(=O)c3cccc(OC)c3[nH]c12` the same measures were “inactive” and over 50 µM. For `CN(C)CCNC(=O)c1ccc(NCc2ccncc2)c2c(=O)c3ccccc3[nH]c12` the same measures were “Active” and 6.33 µM.

With `COCCNC(=O)c1ccc(NCc2cccnc2)c2c(=O)c3cccc(OC)c3[nH]c12`, the inhibition result in test [1] was “inactive”. Further, the IC50 in test [2] is over 50 µM. In test [2], `COc1cccc2c1C(=O)c1c(O)c3c(c(O)c1C2=O)C[C@@](O)(C(=O)CO)C[C@@H]3O[C@H]1C[C@H](N)[C@H](O)[C@H](C)O1` [DOXORUBICIN] registered an IC50 of 0.55 µM. As for `COCCNC(=O)c1ccc(NCc2ccccn2)c2c(=O)c3cccc(C)c3[nH]c12`, in test [1], the inhibition entry was “inactive”. In test [2], this compound yielded an IC50 of over 50 µM. On to `COc1cccc2c(=O)c3c(NCc4ccccn4)ccc(C(=O)NCCN(C)C)c3[nH]c12`, for which the inhibition result in test [1] was “Active”. The IC50 in test [2] amounted to 2.28 µM. In the same order, the values of `Cc1cccc2c(=O)c3c(NCc4cccnc4)ccc(C(=O)NCCN(C)C)c3[nH]c12` are “Active” and 1.09 µM. Turning to `COCCNC(=O)c1ccc(NCc2ccccn2)c2c(=O)c3cccc(OC)c3[nH]c12`, in test [1], the inhibition entry is “inactive”. In addition, the IC50 in test [2] is over 50 µM. In the same order, the values of `Cc1cccc2c(=O)c3c(NCc4ccccn4)ccc(C(=O)NCCCN(C)C)c3[nH]c12` are “Active” and 6.45 µM. Turning to `COc1cccc2c(=O)c3c(NCc4ccncc4)ccc(C(=O)NCCCN(C)C)c3[nH]c12`, in test [1], the inhibition result is “Active”. This compound came in with an IC50 in test [2] of 11.9 µM. In the same order, the values of `COc1cccc2c(=O)c3c(NCc4ccncc4)ccc(C(=O)NCCCCN(C)C)c3[nH]c12` are “Active” and 6.07 µM. For `COc1cccc2c(=O)c3c(NCc4ccccn4)ccc(C(=O)NCCCN(C)C)c3[nH]c12` the same measures were “Active” and 6.12 µM. For `COCCNC(=O)c1ccc(NCc2ccncc2)c2c(=O)c3cccc(C)c3[nH]c12` the same measures were “inactive” and over 50 µM.
